# In ChEMBL document CHEMBL1781992, “A novel monocarbonyl analogue of curcumin, (1E,4E)-1,5-bis(2,3-dimethoxyphenyl)penta-1,4-dien-3-one, induced cancer cell H460 apoptosis via activation of endoplasmic reticulum stress signaling pathway” (J Med Chem, 2011):
# Calls of active or inactive are those of the source. The rule behind the calls is not given here.
# Experiments:
# NCI-H460 [1] = assay: Induction of apoptosis in human NCI-H460 cells assessed as early apoptotic cells at 10 uM after 6 hrs by annexinV-propidium iodide staining based flow cytometric analysis relative to control; format: functional
# How it was run: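 H460 cells plated for 6 h, then treated with 5, 10 or 20 μM. Cells washed, trypsin-EDTA detached and resuspended in PBS, then stained with annexin V and propidium iodide plus RNase and 0.1% Triton X-100 for 30 min at 37 °C before flow cytometry. Figure legend gives 6 h incubation.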
# NCI-H460 [2] = assay: Induction of GRP78 mRNA expression in human NCI-H460 cells after 1 hrs by real time quantitative PCR analysis; format: functional, cell-based
# How it was run: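 H460 cells treated across a concentration range for 1 h. GRP78 mRNA quantified by RT-qPCR, normalized to β-actin and expressed as percent of vehicle.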
structure (smiles),measurement,setting,value
COc1cccc(/C=C/C(=O)/C=C/c2cccc(OC)c2OC)c1OC,Activity,NCI-H460 [1],22.74%
same,Activity,NCI-H460 [2],Active
